Screening results (PubChem)
PAD4 FP inh: human PAD4 inhibitors, primary screen, biochemical, fluorescence polarization, 1536-well format; Protein-arginine deiminase type-4 (Homo sapiens), Q9UM07; recombinant PAD4, RCA probe fluorescence polarization; inhibition, % at 6.36 µM; 330,000 tested, 0.41% active;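 active means percent inhibition above a cutoff equal to the mean of all tested compounds plus 3 SD, cut at about 15% in these data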;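 further: 0% = PAD4 with RCA probe and DMSO and 100% = probe without PAD4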
Target sequence (Q9UM07 whole entry, looked up): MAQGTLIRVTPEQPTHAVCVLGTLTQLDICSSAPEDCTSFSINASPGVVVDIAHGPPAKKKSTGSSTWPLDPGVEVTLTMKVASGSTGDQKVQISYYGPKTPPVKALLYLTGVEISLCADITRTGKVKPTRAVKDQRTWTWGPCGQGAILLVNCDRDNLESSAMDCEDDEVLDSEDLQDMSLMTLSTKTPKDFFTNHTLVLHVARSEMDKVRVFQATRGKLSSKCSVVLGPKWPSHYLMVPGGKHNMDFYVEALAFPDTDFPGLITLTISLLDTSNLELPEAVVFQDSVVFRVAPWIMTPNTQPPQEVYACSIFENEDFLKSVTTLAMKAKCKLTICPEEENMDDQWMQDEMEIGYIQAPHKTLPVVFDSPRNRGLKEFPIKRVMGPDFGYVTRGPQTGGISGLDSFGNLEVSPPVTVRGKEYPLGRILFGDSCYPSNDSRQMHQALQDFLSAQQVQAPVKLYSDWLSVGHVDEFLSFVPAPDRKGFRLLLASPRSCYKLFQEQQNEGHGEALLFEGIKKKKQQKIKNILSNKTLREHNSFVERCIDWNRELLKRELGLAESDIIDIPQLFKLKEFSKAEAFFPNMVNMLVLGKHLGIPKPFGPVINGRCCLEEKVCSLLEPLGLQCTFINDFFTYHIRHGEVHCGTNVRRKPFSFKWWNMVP
Fh CTSL1 inh: Fasciola hepatica cathepsin L1 inhibitors, primary screen, counter-screen for PFM18AAP inhibitor project, biochemical, QFRET, fluorogenic peptide substrate; 300,000 tested, 0.49% active; inhibition, % at 5.96 µM; recombinant F. hepatica cathepsin L1, Z-Leu-Arg-MCA fluorescence; AID 1906, 2009;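 active means inhibition above the mean of all tested compounds plus 3 SD, set per screening campaign, cut at about 17% in these data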;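 further: 0% = plate median of test compound wells and 100% = 1 µM Z-Phe-Ala-diazomethylketone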
UCH37 inh: inhibitors of human UCH37 deubiquitinase, primary screen, biochemical, Ub-AMC cleavage, fluorescence | 330,000 tested, 0.33% active | inhibition, % (concentration not given with the values) | purified proteasome/UCH37 | Ubiquitin carboxyl-terminal hydrolase isozyme L5 (Homo sapiens), Q9Y5K5 | AID 588478, 2011;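 active means mean inhibition over replicate wells above about 20%, limit read from the data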;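 further: 0% = compound-free wells with enzyme and 100% = wells lacking proteasome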
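Material: human UCH37 enzyme supplied as purified proteasome complex / Amount: 0.15 nM proteasome as dispensed / Buffer or medium: pH 7.4 Tris-HCl (50 mM) with ovalbumin, ATP-MgCl2, DTT / Times: preincubation 30 min, reaction 25 min, room temperature / Technique: AMC fluorescence from Ub-AMC cleavage, excitation 355 nm, emission 460 nm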
TDP2 absorb: human TDP2 enzyme inhibitors, primary screen, biochemical, epi absorbance, recombinant enzyme | Tyrosyl-DNA phosphodiesterase 2 (Homo sapiens), O95551 | T5PNP hydrolysis, p-nitrophenol absorbance 415 nm | inhibition, % at 12.8 µM | 370,000 tested, 0.34% active;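 active means inhibition above the mean of all tested compounds plus 3 SD, set per campaign, cut at about 25% in these data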;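 further: 0% = DMSO with enzyme and 100% = buffer with substrate but no TDP2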
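Read-out basis: percent inhibition. System: recombinant human TDP2. Buffer or medium: Mg2+-containing Tris-HCl buffer, pH 7.5. Repeats: single replicate. Timing: reaction 2 h, 37 °C. Benchmarks: high control without enzyme, low control DMSO plus TDP2. Probe or stimulus: 5 mM T5PNP. Doses: 12.8 µM only. Measured by: epi absorbance of p-nitrophenol freed from T5PNP by hydrolysis.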
HKDC1 inhibitor: HKDC1 hexokinase inhibitors, primary screen, biochemical, fluorescence, uHTS | Q2TB90 | recombinant HKDC1, G6PDH/diaphorase resazurin coupled fluorescence | inhibition, % at 20 µM | 340,000 tested, 0.16% active | AID 493160, 2011;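 active means inhibition above about 35% when tested at 20 µM, limit read from the data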;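 further: plate controls were DMSO wells with enzyme for no effect and DMSO wells lacking enzyme for full effect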
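test system = in-house recombinant HK5 (HKDC1) enzyme | amount = HKDC1 at 5 µg/mL | control set = DMSO-enzyme wells negative, buffer-substituted wells positive | compound = one dose of 20 µM, 1% DMSO | schedule = reaction time 90 min, room temperature, protected from light | technique = resorufin fluorescence at 613 nm | reagent = glucose with 1 mM ATP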
GSTO1 inh: inhibitors of recombinant GSTO1, primary screen, counter-screen for RBBP9 inhibitor project, biochemical, fluorescence polarization; Glutathione S-transferase omega-1 (Homo sapiens), P78417; activity-based probe fluorescence polarization; AID 1974, 2009; inhibition, % at 5.96 µM; 300,000 tested, 1.1% active;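 active means inhibition above the campaign mean inhibition plus 3 SD, cut at about 35% in these data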;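 further: 0% = GSTO1-1 with DMSO and 100% = wells lacking GSTO1-1 enzyme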
* hit, by the source's call; · = not tested or not shown. In the library only some 1.6% were active in any assay of this set; here they are far more common.

SMILES	PAD4 FP inh	Fh CTSL1 inh	UCH37 inh	TDP2 absorb	HKDC1 inhibitor	GSTO1 inh
COC(=O)NN=Cc1cccc(OC(=O)c2ccc3c(c2)OCO3)c1	·	·	2	·	·	·
CCOc1ccccc1CNC(=O)Cn1c(=O)oc2ccccc21	3	20*	2	5	-4	1
CC1=NN(c2ccccc2)C(=O)/C1=C\C=C1/N(C)c2ccccc2C1(C)C	-9	5	6	14	-12	72*
C=CCSC1=N/C(=C\c2sccc2C)C(=O)S1	2	10	4	4	1	1
O=C(CC1C(=O)NCCN1Cc1ccc(F)cc1)NC1CCCCCCC1 (centres undefined)	6	19*	-1	-1	-8	11
Cc1nnc(NN=Cc2cc(C)n(-c3ccc(F)cc3)c2C)n1N	·	·	1	·	·	·
CCOC(=O)c1c(-c2ccccc2)csc1NC(=O)CSc1ccccc1	-7	-5	4	10	6	-2
CCC(COC(=O)c1ccccc1)Oc1cc(NCc2ccccc2)c2ncn(C(C)C)c2c1 (centres undefined)	0	·	0	36*	20	·
O=c1c2ccccc2sn1-c1cccc(Cl)c1	·	·	·	-16	·	·
O=C(CNC(=O)c1ccc(F)cc1)NN=Cc1cn[nH]c1-c1ccccc1	·	·	5	·	·	·
CN(N=Cc1ccc(O)c(O)c1)c1nc(-c2ccccc2)cc(-c2ccccc2)n1	·	·	7	·	·	·
COCCNC(=O)c1onc(CSc2cc(C)cc(C)c2)c1C(=O)O	-9	-2	34*	-8	-2	-5
O=C(NCCc1ccc(O)cc1)c1ccc(Cl)cc1	-1	-3	31*	0	-8	1
CC(=O)Nc1ccc(S(=O)(=O)N2CCN(c3ccc(C)c(Cl)c3)CC2)cc1	1	20*	1	0	-2	4
CC(OC(=O)c1ccc([N+](=O)[O-])s1)C(=O)NC1CCCCC1C (centres undefined)	-14	·	23*	11	3	·
C#CCOCCOCCOCCNc1nc(N2CCOCC2)nc(N2CCN(C(=O)[C@H](Cc3cc4ccccc4[nH]3)n3cc([C@@H](N)Cc4ccc(O)cc4)nn3)CC2)n1	1	-3	23*	-5	1	1
CC(Cc1ccccc1)=NNC(=O)CNC(=O)C(c1ccccc1)c1ccccc1	·	·	7	·	·	·
O=C(CN(c1cccc([N+](=O)[O-])c1)S(=O)(=O)c1ccccc1)N(Cc1ccccc1)Cc1ccccc1	0	18*	3	-3	-8	-2
Cn1cnnc1SCC(=O)Nc1sc2c(c1C(N)=O)CCC2	-4	-1	8	6	22	36*
Cc1ccnc(N/C=C(/NC(=O)c2ccccc2)C(=O)N/N=C\c2ccc(Cl)cc2)n1	-8	17*	·	-12	1	-6
O=C1C2CC=C(Cl)CC2C(=O)N1CCCCCCN1C(=O)C2CC=C(Cl)CC2C1=O (centres undefined)	-3	42*	3	-6	-7	23
O=C(O)C1OC(Oc2cc3oc(-c4ccccc4)cc(=O)c3c(O)c2O)C(O)C(O)C1O (centres undefined)	-3	0	6	10	3	37*
Cc1ccccc1NC(=O)C(=O)NN=Cc1cccc(Br)c1	·	·	1	·	·	·
CC(C)C[C@H](NC(=O)c1[nH]cnc1C(=O)Nc1ccccc1)C(=O)OC(C)(C)C	-2	7	28*	-14	5	-3
O=C(CC1S/C(=N/N=C/C=C/c2ccccc2)NC1=O)Nc1ccc(C(=O)O)cc1 (centres undefined)	2	0	20*	5	17	-11
SMILES	PAD4 FP inh	Fh CTSL1 inh	UCH37 inh	TDP2 absorb	HKDC1 inhibitor	GSTO1 inh
Cc1cc(Cl)ccc1NC(=O)C(=O)NN=Cc1ccc2c(c1)OCO2	·	·	-23	·	·	·
Cc1ccccc1CS(=O)(=O)CCC(=O)NCCCN1CCN(c2ccccc2F)CC1	7	-1	33*	1	-2	3
CC[n+]1c(/C=C/c2ccc(N(C)C)cc2)ccc2ccccc21	-75	-1	23*	5	1	-54
CCOCCn1c(COc2ccc(C)cc2)nc2ccccc21	-2	0	6	-2	-9	-5
CC1(C)C(=O)Nc2ccccc2N1C(=O)COC(=O)c1cccnc1	-3	·	3	-7	-5	·
CCOC(=O)/C=C/C(=O)Nc1cccc([N+](=O)[O-])c1	-2	18*	8	·	-1	1
Fc1ccccc1-c1csc(=Nc2cccnc2)n1CC1CCCO1 (centres undefined)	1	4	3	3	2	4
COc1ccc(-n2c(N)c(C(=O)NCC3CCCO3)c3nc4ccccc4nc32)c(OC)c1 (centres undefined)	-12	7	-417	74*	2	18
CN(C)C(=NOC(=O)c1ccccc1)c1nonc1N	·	·	0	·	·	·
O=C(NN=Cc1ccc2ncccc2c1)c1ccco1	·	·	7	·	·	·
CC(=NNc1ccccn1)c1cccs1	·	·	8	·	·	·
CC(=NNS(=O)(=O)c1cc(C)ccc1C)c1ccc2c(c1)OCO2	·	·	5	·	·	·
COc1cc(C=NNC(=O)c2cccc3ccccc23)cc(OC)c1O	·	·	2	·	·	·
Cc1cc(C=NO)c(C)n1-c1ccc(Br)cc1	·	·	7	·	·	·
O=C1C2C3C=CC(CC3)C2C(=O)N1N=Cc1ccco1 (centres undefined)	·	·	1	·	·	·
Cc1nn(C)c(C)c1N1C(=O)c2cccc3c(N)ccc(c23)C1=O	31*	0	11	-1	-6	12
Cc1cc(C)c2oc(C(=O)Nc3nnc(C(C)C)s3)cc(=O)c2c1	-2	2	14	-1	0	-17
COC/C=C/C1=CC2=CC(=O)C(C)(OC(=O)c3ccco3)C(=O)C2=CO1 (centres undefined)	24*	-4	·	·	·	36*
